Compounds with a hit are over-represented: about 3.7% of the library has one in this group of screens.
MPTP block = mitochondrial permeability transition pore inhibitors, primary screen, biochemical, isolated mouse mitochondria, absorbance | Ca2+ swelling absorbance, 30 min | inhibition, % at 10 µM | 1.4% of 360,000 active | AID 602449, 2012;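 active means inhibition of 50% or more, scaled per plate between neutral and stimulator controls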
proCasp7 act = procaspase-7 activators, primary screen, counter-screen for procaspase-3 activator project, biochemical, absorbance, HTS, human | 0.093% of 330,000 active | AID 463210, 2010 | recombinant procaspase-7, Ac-DEVD-pNA absorbance 405 nm; D23A/D198A/D206A triple mutant, cannot self-cleave; scale: DMSO 0, 5 µM enzyme 100 | activation, % at 8.5 µM | Caspase-7 (Homo sapiens), P55210;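 active means percent activation above the screen-wide mean plus 3 SD, cut at about 25% in these data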
Target sequence (P55210 whole entry D23A/D198A/D206A): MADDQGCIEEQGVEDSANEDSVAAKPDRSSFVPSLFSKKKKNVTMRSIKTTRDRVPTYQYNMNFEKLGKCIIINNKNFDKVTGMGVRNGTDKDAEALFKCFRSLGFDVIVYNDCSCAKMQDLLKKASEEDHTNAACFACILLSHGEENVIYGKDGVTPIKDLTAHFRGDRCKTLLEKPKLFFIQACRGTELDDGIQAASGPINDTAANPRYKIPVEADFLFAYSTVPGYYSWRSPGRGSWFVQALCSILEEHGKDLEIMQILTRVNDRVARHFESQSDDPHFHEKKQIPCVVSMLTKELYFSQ
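Assay system – Uncleavable procaspase-7 mutant enzyme · Quantity – 2 µM procaspase-7 mutant as dispensed · Times – 1 h preincubation, 2 h reaction · Dosing – single nominal 8.5 µM compound dose, 0.8% DMSO final · Buffer or medium – Zinc-free 50 mM HEPES buffer, pH 7.4, with NaCl and Triton X-100 · Detection – Epi-absorbance of released pNA at 405 nm, two timepoints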
aDG glyco up = activators of alpha-DG glycosylation, primary screen, uHTS, Pro5-aDG cells, AlphaScreen; activation, % at 10 µM; 0.22% of 360,000 active; alpha-DG glycosylation AlphaScreen (IIH6); 0% Pro5, 100% B10-LARGE cell signal;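 active means activation of at least 8% versus controls, or a plate z-score of at least 8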;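 further: Pro5 are CHO cells carrying HIG-tagged alpha-DG that lacks glycosylation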
GRIN3A LBD mod = binders of NR3A ligand-binding domain, primary screen, biophysical, differential scanning fluorimetry, uHTS. NR3A LBD differential scanning fluorimetry, Tm shift; 0% = protein alone, 100% = glycine-bound protein. Tm shift relative to glycine control, % at 25 µM. 2.5% of 340,000 active. AID 1259313, 2017;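 active means melting temperature shift of at least 10% of the positive control shift, at one fixed dose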
proCasp3 act = activators of human procaspase-3 D3A mutant, primary screen, biochemical, absorbance, PC-3 D3A mutant, single concentration; recombinant procaspase-3 D3A, Ac-DEVD-pNA absorbance 405 nm; activation, % at 8.5 µM; 0.11% of 330,000 active;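 active means activation above the mean of all tested compounds plus 3 SD, cut at about 21% in these data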
Target sequence (P42574 whole entry D9A/D28A/D175A): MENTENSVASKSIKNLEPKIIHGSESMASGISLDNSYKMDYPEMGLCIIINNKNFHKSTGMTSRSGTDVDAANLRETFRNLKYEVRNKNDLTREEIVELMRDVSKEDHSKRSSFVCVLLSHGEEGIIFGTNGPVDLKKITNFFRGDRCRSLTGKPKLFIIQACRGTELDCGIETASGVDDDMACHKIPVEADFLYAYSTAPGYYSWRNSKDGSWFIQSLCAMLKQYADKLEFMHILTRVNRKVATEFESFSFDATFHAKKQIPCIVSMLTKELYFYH
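Evaluation: percent activation relative to control range; Material: Procaspase-3 D3A mutant, all three cleavage aspartates alanine; Compound: single dose, 8.5 µM nominal compound, 0.8% DMSO; Replication: one well per compound; Signal: absorbance at 405 nm, 0 and 120 min; Schedule: 1 h preincubation plus 2 h reaction at 25 °C.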
Rh123 counter = fluorescence retest of MPTP screen hits in isolated mitochondria, single concentration; inhibition, % at 10 µM; AID 624504, 2012; membrane potential, Rhodamine 123 fluorescence; 78% of 5,000 active; shares compounds with MPTP block; in the data active means inhibition above about 22%
MPTP abs DR = mitochondrial permeability transition pore inhibitors, dose response, biochemical, absorbance, uHTS hits; IC50, µM; shares compounds with MPTP block; 58% of 780 active; AID 651561, 2012; isolated mitochondria swelling; in the data active means IC50 below about 20 µM
MPTP counter DR = fluorescent counter-screen in isolated mitochondria, dose response, counter-screen for MPTP inhibitor project, biochemical, fluorescence, uHTS hits; 49% of 780 active; IC50, µM; shares compounds with MPTP block; isolated mitochondria counterscreen, fluorescence read-out; in the data active means IC50 below about 80 µM
Large screens that a line does not name were inactive (follow-up assays come after a bar, where shown); ! = not confirmed by another sample.

N#Cc1c(-c2ccc(Cl)cc2)n(O)c2ccccc12	MPTP block 96, GRIN3A LBD mod 23 (no result: proCasp7 act, proCasp3 act) | Rh123 counter 100
CCn1cc(/C=C(\NC(=O)c2ccccc2OC)C(=O)NCCN2CCOCC2)c2ccccc21	none (no result: proCasp7 act, GRIN3A LBD mod, proCasp3 act)
CCOc1ccc2nc(N3C(=O)/C(=C/c4ccccc4)NC3=S)sc2c1	MPTP block 84.0 | Rh123 counter inactive
Cc1ccc(C)c(-n2c(SCC(=O)Nc3nonc3C)nnc2-c2ccoc2C)c1	none
CCN(Cc1ccccc1)c1cc2c(c3c1ccn3C)C1CCC2C1 (configuration not stated)	none (no result: proCasp7 act, GRIN3A LBD mod, proCasp3 act)
CCCCn1c(N)c(-c2nc3ccccc3s2)c2c([N+](=O)[O-])nn(C)c(=O)c21	MPTP block 97 | Rh123 counter inactive | MPTP abs DR 12 | MPTP counter DR 6.2
COc1ccc2c(c1)Cc1c-2cc(Br)c(N)c1Br	none (no result: proCasp7 act, GRIN3A LBD mod, proCasp3 act)
CC(C)COc1ccc(-c2nnc(-c3ccco3)o2)cc1	none
CC(=O)Nc1cc([N+](=O)[O-])ccc1N1CCOCC1	none
Cc1cc2c(NC(=O)Nc3ccc(C(C)(C)C)cc3)cccc2nn1	MPTP block 85.3 | Rh123 counter 81.2
Cc1cc(-c2ccc(Br)cc2)n[nH]1	none
COc1ccccc1CNC(=O)CCc1nc2ccccc2c(=O)[nH]1	none
O=C(C=P(c1ccccc1)(c1ccccc1)c1ccccc1)c1ccccc1-c1ccccc1C(=O)C=P(c1ccccc1)(c1ccccc1)c1ccccc1	MPTP block 94 (no result: proCasp7 act, proCasp3 act) | Rh123 counter 99
Cc1ccc(SC/C(O)=C(\C#N)c2nc3ccccc3s2)cc1	MPTP block 94 | Rh123 counter 91
CCSc1nc2sc3c(c2c(=O)n1C1CCCCC1)CCN(C)C3	MPTP block 50 (no result: proCasp7 act, proCasp3 act) | Rh123 counter 30
COc1ccc(C(=O)Nc2ccc(Cc3ccncc3)cc2)cc1Br	none
Cc1cc(CN2CCCC(C(=O)Nc3cccc(-n4cccn4)c3)C2)cc(C)c1O (configuration not stated)	MPTP block 70 | Rh123 counter 85
O=C(Nc1nc(-c2ccc(S(=O)(=O)N3CCCC3)cc2)cs1)c1cccs1	none
CC(=O)C1=C(C)NC(C)=C(C(C)=O)C1c1ccc(-c2ccccc2Cl)o1	none (no result: proCasp7 act, proCasp3 act)
O=C(CSCc1ccccc1)NNC(=S)Nc1cccc(Cl)c1Cl	MPTP block 92.2 | Rh123 counter 102.8
O=C(Nc1nnc(C2CC2)s1)c1ccc(Cl)c(S(=O)(=O)N2CCc3ccccc3C2)c1	MPTP block 51 | Rh123 counter 60
O=C(Nc1cccnc1)c1cccnc1	none
Cc1ccc(NS(=O)(=O)c2cc([N+](=O)[O-])ccc2NNC(=S)Nc2cc(C)ccc2C)c(C)c1	MPTP block 110, GRIN3A LBD mod 20 | Rh123 counter 67
CCCCNC(=O)C1(C)CCN1C(=O)c1ccc2c(c1)C(C)(C)CCC2(C)C (configuration not stated)	none (no result: proCasp7 act, GRIN3A LBD mod, proCasp3 act)
CCc1ccc(NC(=O)CSc2nc3ncc(Br)cc3[nH]2)cc1	MPTP block 54 | Rh123 counter 88
CNC(=O)c1cc(Oc2ccc(NC(=O)Nc3ccc(Cl)c(C(F)(F)F)c3)cc2)ccn1	MPTP block 57, GRIN3A LBD mod 12 | Rh123 counter 46
CCOc1ccc(CCN2C(=O)C(=O)N([C@@H](CC(C)C)CN3CCC[C@H]3CN3C(=O)C(=O)NC[C@@H]3CC(C)C)C[C@@H]2Cc2ccc(O)cc2)cc1	none (no result: proCasp7 act, GRIN3A LBD mod, proCasp3 act)
Oc1ccccc1/C=N/NC(=S)NC1CC2C=CC1C2 (configuration not stated)	MPTP block 57 | Rh123 counter 70
O=C(Nc1ccc(Cl)cc1)Nc1ccccc1NS(=O)(=O)c1cccs1	MPTP block 82, GRIN3A LBD mod 30 | Rh123 counter 83
CCCCCCc1cc2cc(C(=O)Nc3ccccc3OC)c(=O)oc2cc1O	MPTP block 57.0 | Rh123 counter inactive | MPTP abs DR 2.57 | MPTP counter DR <2.5
COc1ccc([N+](=O)[O-])cc1NC(=S)NC(NC(=O)C(c1ccccc1)c1ccccc1)C(Cl)(Cl)Cl (configuration not stated)	MPTP block 95 | Rh123 counter 64
Cc1nnc(NC(=O)CSc2n[nH]c(-c3ccccc3C)n2)s1	MPTP block 96 | Rh123 counter inactive | MPTP abs DR inactive | MPTP counter DR inactive
COCCn1cnc2c1c(=O)n(CC(=O)NC1CCCCC1)c(=O)n2Cc1ccccc1	none (no result: proCasp7 act, GRIN3A LBD mod, proCasp3 act)
Cc1ccc2c(c1)c1c(n2CC(O)CN2CCCCCC2)CCCC1 (configuration not stated)	none
Cc1cc(/C=C2\SC(=S)N(C)C2=O)c(C)n1-c1cccc(O)c1	MPTP block 66 | Rh123 counter 66
O=C(Cc1cccc(NC(=O)C2CCCN(C(=O)C3CCCC3)C2)c1)Nc1cccc(C(=O)N2CCCCC2)c1 (configuration not stated)	none (no result: proCasp7 act, proCasp3 act)
O=C(NCc1ccc(F)cc1)c1cc(C2CCCN(C(=O)c3ccc4c(c3)CCO4)C2)on1 (configuration not stated)	none (no result: proCasp7 act, GRIN3A LBD mod, proCasp3 act)
O=C(c1cccc2nc3ccccc3nc12)N1CCOCC1	none
CCCCCCc1cc2cc(-c3nnc(-c4ccccc4O)o3)c(=O)oc2cc1O	MPTP block 103.9, GRIN3A LBD mod 28.6 | Rh123 counter inactive
O=C1C2CC=CCC2C(=O)N1c1ccc(N2CCN(c3ccccn3)CC2)c([N+](=O)[O-])c1 (configuration not stated)	MPTP block 55 | Rh123 counter 45
COc1cccc(C(=O)Cn2c(NCCO)nc3ccccc32)c1	none
CC(=O)C1CCC2C3CC=C4CC(SC(=N)N)CCC4(C)C3CCC12C (configuration not stated)	MPTP block 80 (no result: proCasp7 act, proCasp3 act) | Rh123 counter 24
C[C@H]1CN([C@@H](C)CO)C(=O)CCCn2nncc2CO[C@H]1CN(C)C(=O)NC1CCCCC1	none (no result: proCasp7 act, GRIN3A LBD mod, proCasp3 act)
CCc1ccccc1NC(=O)Nc1ccc(F)cc1	none
CC1CC(=O)Nc2ccccc2N1C(=O)CSc1ccc2ccccc2n1 (configuration not stated)	none
O=C(Cc1cccs1)Nc1cccc(-c2nc3cc4ccccc4cc3[nH]2)c1	MPTP block 90, GRIN3A LBD mod 28 | Rh123 counter 37
Cc1ccc(S(=O)(=O)/N=C(\N)c2ccc(Cl)cc2)cc1	none (no result: proCasp7 act, proCasp3 act)
